The source made the active and inactive calls.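 Rule for the calls, unless noted: active = mean duplicate potentiation above the buffer control mean plus 5 SD of buffer wells; inactive = the rest.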

Sequence of Potassium voltage-gated channel subfamily KQT member 1 (Homo sapiens) (P51787 whole entry, looked up): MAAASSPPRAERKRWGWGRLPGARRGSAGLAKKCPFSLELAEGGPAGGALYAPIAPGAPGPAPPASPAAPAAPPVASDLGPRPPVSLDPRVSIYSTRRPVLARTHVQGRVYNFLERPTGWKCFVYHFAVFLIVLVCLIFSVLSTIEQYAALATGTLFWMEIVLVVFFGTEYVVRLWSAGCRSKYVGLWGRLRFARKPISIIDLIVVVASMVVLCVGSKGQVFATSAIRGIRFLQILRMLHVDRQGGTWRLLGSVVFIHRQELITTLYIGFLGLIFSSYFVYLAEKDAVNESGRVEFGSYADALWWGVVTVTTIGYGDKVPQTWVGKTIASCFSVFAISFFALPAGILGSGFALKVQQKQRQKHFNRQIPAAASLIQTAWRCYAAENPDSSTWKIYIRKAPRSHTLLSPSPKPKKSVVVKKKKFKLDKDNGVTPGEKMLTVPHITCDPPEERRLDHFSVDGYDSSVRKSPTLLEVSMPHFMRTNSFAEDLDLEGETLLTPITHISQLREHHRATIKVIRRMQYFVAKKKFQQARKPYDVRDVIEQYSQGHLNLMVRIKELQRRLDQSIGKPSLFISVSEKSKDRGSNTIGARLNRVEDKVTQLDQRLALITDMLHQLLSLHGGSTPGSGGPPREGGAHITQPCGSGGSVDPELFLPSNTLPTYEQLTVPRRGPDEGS
Sequence of Potassium voltage-gated channel subfamily KQT member 2 (Rattus norvegicus) (O88943 whole entry, looked up): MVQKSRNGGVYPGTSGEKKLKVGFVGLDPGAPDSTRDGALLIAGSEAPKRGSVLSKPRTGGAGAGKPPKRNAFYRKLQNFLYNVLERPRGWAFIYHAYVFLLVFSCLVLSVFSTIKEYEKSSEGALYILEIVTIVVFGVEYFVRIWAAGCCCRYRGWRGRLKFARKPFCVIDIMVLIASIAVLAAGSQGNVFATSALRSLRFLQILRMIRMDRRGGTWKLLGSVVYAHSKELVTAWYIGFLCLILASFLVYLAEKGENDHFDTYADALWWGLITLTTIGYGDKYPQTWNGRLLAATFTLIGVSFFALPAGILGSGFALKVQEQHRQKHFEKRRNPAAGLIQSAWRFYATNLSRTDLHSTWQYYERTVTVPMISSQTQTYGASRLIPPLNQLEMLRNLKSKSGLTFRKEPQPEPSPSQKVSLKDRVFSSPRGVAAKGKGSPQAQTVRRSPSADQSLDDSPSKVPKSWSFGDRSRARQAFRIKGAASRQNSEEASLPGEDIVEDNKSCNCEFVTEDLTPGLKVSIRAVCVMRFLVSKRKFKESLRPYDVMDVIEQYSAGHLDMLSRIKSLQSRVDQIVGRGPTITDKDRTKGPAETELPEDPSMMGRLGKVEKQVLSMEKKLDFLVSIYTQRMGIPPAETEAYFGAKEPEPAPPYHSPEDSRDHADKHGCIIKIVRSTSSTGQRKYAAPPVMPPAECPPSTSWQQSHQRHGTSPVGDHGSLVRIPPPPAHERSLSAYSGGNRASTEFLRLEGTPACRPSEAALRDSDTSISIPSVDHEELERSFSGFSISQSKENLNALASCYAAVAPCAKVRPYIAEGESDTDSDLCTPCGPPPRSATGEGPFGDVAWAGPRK

One assay concerns the target Potassium voltage-gated channel subfamily KQT member 2 (Rattus norvegicus) (UniProt O88943). The assay can be described thus: KCNQ2 thallium flux enhancement – KCNQ2-CHO-K1 cells, selectivity assay for KCNQ1 potentiator project (AID 493009).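 Note: assay conditions were tuned for KCNQ1 rather than KCNQ2 modulators; signal is max minus min fluorescence divided by baseline after thallium stimulus.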 As to conditions: FluxOR thallium flux fluorescence, at 10 µM; active compounds read high, scaled: buffer 0, activator control 100.
Regarding `C=CCNC(=S)Nc1sc2c(c1C(=O)OCC)CC(C)(CC)OC2` (stereo not drawn), the potentiation was 254% (active).
For the compound `CC(=O)Nc1ccc(S(=O)(=O)N2CCC(C(=O)O)CC2)cc1`, the result was inactive.
As for `CC1CCc2sc3nc(N4CCN(CCO)CC4)n4ncnc4c3c2C1` (stereo not drawn), the potentiation is 500% (active).
For `CCOC(=O)CN1C(=O)N(CC)C(C)=C(C(=O)OC)[C@@H]1c1ccccc1`, the result was inactive.
As to `Cc1ccc(-n2ncc3c(SCC(=O)NNC(=O)c4ccco4)ncnc32)cc1`, the result was inactive.
With `CN(c1ccccc1)S(=O)(=O)c1ccc(NC(=O)c2nc(S(C)(=O)=O)ncc2Cl)cc1`, the outcome was inactive.
On to `Cc1cnc(NC(=O)c2ccc(-c3nc4ccccc4s3)o2)s1`, for which the result was inactive.
For the compound `CON/C=N/C(=S)Nc1ncc(C(F)(F)F)cc1Cl`, the potentiation was 337% (active).
On to `OC(CON=C1c2ccccc2-c2ccccc21)CN1CCNCC1` (stereo not drawn), for which the outcome was inactive.
On the same count and under the same terms, then `Cc1cc(C)c(NC(=O)c2cn3c4c(c(N5CCN(C)CC5)c(F)cc4c2=O)OCC3C)c(C)c1` (stereo not drawn), with “inactive”; and `CCCc1cc(-c2n[nH]c(=S)n2C(C)c2ccccc2)cs1` (stereo not drawn), with “inactive”.
Same read-out and setting: then `CCOc1cc(CNc2ncnc3nc[nH]c23)ccc1OC`, with “inactive”.
For the compound `CCOC(=O)CSc1nc2ccccc2c(=O)n1-c1ccc(C)cn1`, the result was inactive.
On to `S=c1[nH]nc(-c2ccco2)n1/N=C/c1ccc(Cl)c(Cl)c1`, for which the potentiation was 145% (active).
In the case of `Cc1sc2ncnc(SCC(=O)NC(=O)c3cccn3C)c2c1C`, the potentiation was 201% (active).
As for `Cc1cccc(NC(=S)NNC(=O)c2cc3c(s2)CCC(C)C3)c1C` (stereo not drawn), the potentiation was 264% (active).
`CCc1ccc(CNC(=O)CCn2nc(C)c3c(C)n(-c4ccccc4)nc3c2=O)cc1`: the outcome was inactive.
Regarding `CCN=C1SC(CC(=O)Nc2ccccc2OCC)C(=O)N1CC` (stereo not drawn), the result was inactive.
Take `Cc1cc(OCC(=O)NNC(=O)c2cnccn2)cc(C)c1Cl`: the potentiation was 279% (active).
On the same count and under the same terms, then `c1ccc(CCCNc2ncnc3nc[nH]c23)cc1`, with 291% (active).
The same measure, in the same setting: then `CCOc1ccc2nc(/N=C/c3c(C)[nH]n(-c4ccc(C)cc4)c3=O)sc2c1`, with 332% (active).
The same measure, in the same setting: then `COc1ccc(OCC(=O)NNC(=O)c2cccs2)cc1`, with 168% (active).
Consider `Cn1nnnc1SCC(=O)NCc1ccc2c(c1)OCO2`, for which the result was inactive.
Still for that read-out and setting: to `O=c1cc(-c2c(F)c(F)c(F)c(F)c2F)oc2ccccc12` belongs “inactive”; to `CCOc1ccc(-n2cc(C(=O)Nc3cccc(C)n3)c3cc(OC)c(OC)cc3c2=O)cc1`, “inactive”.
Take `O=c1c2ccc(Cl)cc2nc(-c2ccc([N+](=O)[O-])cc2)n1O`: the potentiation is 428% (active).
On the same count and under the same terms, then `OCCCCNCc1ccc(OCc2ccc(Cl)cc2)cc1`, with 332% (active).
For the compound `COc1ccc(C)c2sc(NC(=O)C3=COCCO3)nc12`, the outcome was inactive.
For the compound `N#CC(c1ccc(Cl)cc1)c1ccc2c(C(F)(F)F)cc(C(F)(F)F)nc2n1` (stereo not drawn), the potentiation is 407% (active).
In the case of `Cc1ccccc1N(CC(=O)N/N=C/c1cc(C)n(-c2ccccc2C)c1C)S(C)(=O)=O`, the outcome was inactive.
Same read-out and setting: to `N=C1S/C(=C\c2ccc(-c3cccc(Cl)c3)o2)C(=O)N1c1nccs1` belongs “inactive”.
`Cc1ccc(NC(=S)N2CCC(N(C)CC3CCCO3)CC2)cc1` (stereo not drawn): the outcome was inactive.
As to `CC(C)n1c(=S)[nH]c2scc(-c3cccs3)c2c1=O`, the potentiation is 465% (active).
`CCc1ccc(/C=N/NC(=O)Cc2cccn2C)cc1`: the outcome was inactive.
Turning to `Cc1csc(NC(=S)NC(=O)c2ccccc2)n1`, the potentiation is 156% (active).
`COc1cccc(C(=O)NC(=S)N2c3ccccc3CC2C)c1OC` (stereo not drawn): the result was inactive.
With `COc1cccc(OC)c1C(=O)Nc1ccc(C(=O)NCc2ccccc2)cc1`, the result was inactive.
For `COc1ccc(-n2c(C)cc(C(=O)CCl)c2C)cc1`, the outcome was inactive.
Turning to `CCOC(=O)c1c(NC(=S)NCc2ccccc2)sc2c1CCN(C(=O)OCC)C2`, the outcome was inactive.

A further assay deals with Potassium voltage-gated channel subfamily KQT member 1 (Homo sapiens) (UniProt P51787). The assay can be described thus: KCNQ1 activators by electrophysiology – IonWorks patch clamp, KCNQ1-CHO cells, orthogonal assay for KCNQ1 potentiator project, confirmation (AID 493184;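 active = current rise at least 3 SD above the untreated control mean in each of two repeat wells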). To be noted: automated patch clamp current, at 10 µM; active compounds read high. In outline:
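assay system = KCNQ1-expressing CHO cells | medium = external bath solution at pH 7.4 | probe or stimulus = 2,000 ms depolarization, -90 to +40 mV | compound dosing = 10 µM final, single point | measured by = automated voltage clamp, amphotericin B perforated patch | measure = percent current increase versus pre-compound level | replication = duplicates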
Take `C=CCNC(=S)Nc1sc2c(c1C(=O)OCC)CC(C)(CC)OC2` (stereo not drawn): the outcome was inactive.
Regarding `CC(=O)Nc1ccc(S(=O)(=O)N2CCC(C(=O)O)CC2)cc1`, the outcome was inactive.
For `CC1CCc2sc3nc(N4CCN(CCO)CC4)n4ncnc4c3c2C1` (stereo not drawn), the result was inactive.
With `CCOC(=O)CN1C(=O)N(CC)C(C)=C(C(=O)OC)[C@@H]1c1ccccc1`, the outcome was inactive.
As for `Cc1ccc(-n2ncc3c(SCC(=O)NNC(=O)c4ccco4)ncnc32)cc1`, the result was inactive.
In the case of `CN(c1ccccc1)S(=O)(=O)c1ccc(NC(=O)c2nc(S(C)(=O)=O)ncc2Cl)cc1`, the outcome was inactive.
With `Cc1cnc(NC(=O)c2ccc(-c3nc4ccccc4s3)o2)s1`, the result was inactive.
`CON/C=N/C(=S)Nc1ncc(C(F)(F)F)cc1Cl`: the outcome was inactive.
For `OC(CON=C1c2ccccc2-c2ccccc21)CN1CCNCC1` (stereo not drawn), the result was inactive.
`Cc1cc(C)c(NC(=O)c2cn3c4c(c(N5CCN(C)CC5)c(F)cc4c2=O)OCC3C)c(C)c1` (stereo not drawn): the result was inactive.
Consider `CCCc1cc(-c2n[nH]c(=S)n2C(C)c2ccccc2)cs1` (stereo not drawn), for which the outcome was inactive.
Take `CCOc1cc(CNc2ncnc3nc[nH]c23)ccc1OC`: the result was inactive.
On the same count and under the same terms, then `CCOC(=O)CSc1nc2ccccc2c(=O)n1-c1ccc(C)cn1`, with “inactive”; and `S=c1[nH]nc(-c2ccco2)n1/N=C/c1ccc(Cl)c(Cl)c1`, with “inactive”.
Still for that read-out and setting: then `Cc1sc2ncnc(SCC(=O)NC(=O)c3cccn3C)c2c1C`, with “inactive”; and `Cc1cccc(NC(=S)NNC(=O)c2cc3c(s2)CCC(C)C3)c1C` (stereo not drawn), with “inactive”.
Same read-out and setting: then `CCc1ccc(CNC(=O)CCn2nc(C)c3c(C)n(-c4ccccc4)nc3c2=O)cc1`, with “inactive”.
Consider `CCN=C1SC(CC(=O)Nc2ccccc2OCC)C(=O)N1CC` (stereo not drawn), for which the result was inactive.
`Cc1cc(OCC(=O)NNC(=O)c2cnccn2)cc(C)c1Cl`: the outcome was inactive.
On the same count and under the same terms, then `c1ccc(CCCNc2ncnc3nc[nH]c23)cc1`, with “inactive”; and `CCOc1ccc2nc(/N=C/c3c(C)[nH]n(-c4ccc(C)cc4)c3=O)sc2c1`, with “inactive”; and `COc1ccc(OCC(=O)NNC(=O)c2cccs2)cc1`, with “inactive”.
Turning to `Cn1nnnc1SCC(=O)NCc1ccc2c(c1)OCO2`, the outcome was inactive.
Consider `O=c1cc(-c2c(F)c(F)c(F)c(F)c2F)oc2ccccc12`, for which the result was inactive.
Still for that read-out and setting: to `CCOc1ccc(-n2cc(C(=O)Nc3cccc(C)n3)c3cc(OC)c(OC)cc3c2=O)cc1` belongs “inactive”; to `O=c1c2ccc(Cl)cc2nc(-c2ccc([N+](=O)[O-])cc2)n1O`, “inactive”; to `OCCCCNCc1ccc(OCc2ccc(Cl)cc2)cc1`, “inactive”.
On the same count and under the same terms, then `COc1ccc(C)c2sc(NC(=O)C3=COCCO3)nc12`, with “inactive”; and `N#CC(c1ccc(Cl)cc1)c1ccc2c(C(F)(F)F)cc(C(F)(F)F)nc2n1` (stereo not drawn), with “inactive”.
Same read-out and setting: then `Cc1ccccc1N(CC(=O)N/N=C/c1cc(C)n(-c2ccccc2C)c1C)S(C)(=O)=O`, with “inactive”; and `N=C1S/C(=C\c2ccc(-c3cccc(Cl)c3)o2)C(=O)N1c1nccs1`, with “inactive”; and `Cc1ccc(NC(=S)N2CCC(N(C)CC3CCCO3)CC2)cc1` (stereo not drawn), with “inactive”.
Consider `CC(C)n1c(=S)[nH]c2scc(-c3cccs3)c2c1=O`, for which the outcome was inactive.
Take `CCc1ccc(/C=N/NC(=O)Cc2cccn2C)cc1`: the result was inactive.
Same read-out and setting: to `Cc1csc(NC(=S)NC(=O)c2ccccc2)n1` belongs “inactive”; to `COc1cccc(C(=O)NC(=S)N2c3ccccc3CC2C)c1OC` (stereo not drawn), “inactive”.
Regarding `COc1cccc(OC)c1C(=O)Nc1ccc(C(=O)NCc2ccccc2)cc1`, the result was inactive.
Same read-out and setting: then `COc1ccc(-n2c(C)cc(C(=O)CCl)c2C)cc1`, with “inactive”.
`CCOC(=O)c1c(NC(=S)NCc2ccccc2)sc2c1CCN(C(=O)OCC)C2`: the result was inactive.

These data come from PubChem BioAssay.
